Screens as filed in PubChem.
Htt clearance = clearance of mutant huntingtin inclusions, primary screen, imaging, HeLa Exon1htt(103Q)mCFP, confocal imaging; aggregate imaging; zero = plate's median compound well; inhibition, % at 1.5 µM; 47,000 compounds, 0.42% hits;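 active = inhibition of aggregate fluorescence above about 70%, also judged a hit by eye on the cell image, limit read from the data, passing the limit was not always enough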;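 note: cells exposed to compound for three days before fixation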
M1 antag = antagonists of rat M1 muscarinic receptor; CHO-M1 cells, Fluo-4 calcium, ACh EC80 antagonist mode; hits give low values; AID 628, 2007; B-score at 10 µM; 64,000 compounds, 3.4% hits; Muscarinic acetylcholine receptor M1 (Rattus norvegicus), P08482;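 active = calcium fluorescence response, raw or row-and-column corrected B-score, differing from the plate sample mean either way at a set confidence level, mostly lower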
D1 mod = D1 CRE-luciferase signal change, two-sided – cell-based, HEK293 D1, dopamine EC30, D1 allosteric modulator project, primary screen. D(1A) dopamine receptor (Homo sapiens), P21728. dopamine EC30 potentiation; actives deviate in either direction. B-score at 10 µM. 58,000 compounds, 5.9% hits;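 active = luminescence count or its row- and column-corrected plate score outside the 99.7% band of the plate's sample wells, on either side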
SF-1 act = activators of human SF-1, primary screen, cell-based, CHO-K1, Gal4-SF-1 LBD, luciferase luminescence; 65,000 compounds, 1.9% hits; activation, % at 10 µM; Steroidogenic factor 1 (Homo sapiens), Q13285; CHO-K1 Gal4-SF-1 LBD luciferase reporter; % increase over DMSO SF-1-specific signal;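 active = activation above the mean activation of all tested compounds plus 3 SD, cut at about 50% in these data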
Target sequence (Q13285 whole entry, looked up, the tested form may be a part): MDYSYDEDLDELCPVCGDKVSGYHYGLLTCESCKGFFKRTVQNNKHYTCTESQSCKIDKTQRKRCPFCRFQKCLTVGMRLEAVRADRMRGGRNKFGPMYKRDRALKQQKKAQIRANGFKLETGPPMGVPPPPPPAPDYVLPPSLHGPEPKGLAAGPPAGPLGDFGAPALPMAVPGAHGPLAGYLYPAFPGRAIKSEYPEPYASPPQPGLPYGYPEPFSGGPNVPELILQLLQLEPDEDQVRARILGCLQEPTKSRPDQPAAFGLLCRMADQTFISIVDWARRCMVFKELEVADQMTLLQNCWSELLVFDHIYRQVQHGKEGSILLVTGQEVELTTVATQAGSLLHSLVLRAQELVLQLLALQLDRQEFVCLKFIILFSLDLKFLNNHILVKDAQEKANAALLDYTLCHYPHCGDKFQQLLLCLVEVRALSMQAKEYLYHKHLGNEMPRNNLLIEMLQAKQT
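System: CHO-K1 cells with Gal4–hSF-1 LBD chimera plus Gal4-driven luciferase; quantity: 4,000 CHO-K1 cells per well; compound: one dose, 10 µM compound, 1% DMSO; times: 20 h compound treatment, 37 °C; measured by: SteadyLite luciferase luminescence; read-out: percent activation versus DMSO; benchmarks: DMSO and mock-transfected background; replicates: one test per compound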
M1 agonist = M1 muscarinic receptor agonists, primary screen, CHO-M1 cells, Fluo-4 calcium, agonist mode; Muscarinic acetylcholine receptor M1; Fluo-4 calcium fluorescence; hits give high values; B-score at 10 µM; 64,000 compounds, 3% hits; AID 626, 2007;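 active = fluorescence rise, raw or as B-score row- and column-corrected plate score, outside the 99.7% band of its plate's samples, either direction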
RORa activator = activators of orphan receptor RORA, primary screen, cell-based, luminescence | AID 560, 2006 | 65,000 compounds, 1.5% hits | activation, % at 10 µM | CHO-K1 Gal4-RORA LBD luciferase reporter; percent increase over mock-subtracted basal signal;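 active = activation above the mean of all tested compounds plus 3 SD, cut at about 49% in these data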;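 note: 0% = DMSO-treated RORA cells and 100% = added signal equal to DMSO minus mock-transfected cells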
M1 antag confirm = rat M1 muscarinic receptor antagonists, confirmation, CHO cells, Fluo-4 calcium, duplicate; shares compounds with M1 antag; ACh EC80 antagonism; hits give low values; calcium response (max-min fluorescence) at 10 µM; 1,700 compounds, 43% hits; AID 677, 2007;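 active = calcium response below the same-plate mean of wells given acetylcholine alone at its 80%-effect dose, minus 3 SD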;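 note: raw fluorescence intensity difference in arbitrary instrument units and not normalized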
mGluR4 antag = human mGluR4 response to M1 antagonist hits, M1 allosteric modulator project, cell-based, antagonist mode, secondary assay 1 | CHO-mGluR4 calcium flux, Fluo-4 fluorescence, glutamate EC80; hits give low values | fluorescence response (max-min) at 10 µM | shares compounds with M1 antag | 1,700 compounds, 0.9% hits | AID 678, 2007;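 active = fluorescence response below the plate's average for near-maximal glutamate wells, less 3 SD of those wells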;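 note: raw unnormalized fluorescence span taken in the window right after glutamate addition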
* marks the source's active call; other numbers are inactive results; . = no result given. An excerpt weighted towards active compounds, which were near 11% of everything screened.

SMILES	Htt clearance	M1 antag	D1 mod	SF-1 act	M1 agonist	RORa activator	M1 antag confirm	mGluR4 antag
Nc1nnnn1/N=C/c1cccc(OCc2ccccc2Cl)c1	-59	.	.	.	.	.	.	.
O=C(CSc1nnc(-c2ccc(O)cc2)n1Cc1ccco1)c1cccs1	.	0.19	0.74	-8	-0.17	9	.	.
CC(C)NC(=O)Cn1nnc(-c2cccc(NC(=O)c3ccccc3F)c2)n1	.	-17*	-0.48	16	0.58	18	634	250
COc1ccc(Nc2ncnc3sc(-c4ccccc4)cc23)cc1	-6	.	.	.	.	.	.	.
O=C(c1ccco1)N1CCN(C(c2ccccc2)c2nnnn2C2CCCC2)CC1 (stereo unspecified)	8	.	.	.	.	.	.	.
Cc1nc2ccc(C(C(F)(F)F)(C(F)(F)F)C(F)(F)F)cc2[nH]1	5	-1.6	1.5	-21	0.14	-14	.	.
CCOC(=O)N1CCN(c2c(NCCN3CCN(Cc4ccccc4)CC3)c(=O)c2=O)CC1	.	-0.6	0.2	-1	-0.95	26	.	.
c1ccc2c(c1)[nH]c1c(N3CCOCC3)ncnc12	-49	-1	-0.5	-2	0.83	7	.	.
CCn1c(C(=O)NCc2cccnc2)cc2sc(Cl)cc21	47	-0.18	0.36	-10	0.63	-11	.	.
Cc1ccc2occ(CN3CCN(c4ccccc4)CC3)c(=O)c2c1	-4	-3.4*	-0.16	-16	1.1	-6	508*	223
O=C(Cn1ccc2ccccc2c1=O)NCCC(=O)NC1CCN(Cc2ccccc2)CC1	-26	-0.47	-0.17	-11	-0.032	0	.	.
CCc1c(O)nc(SCC(=O)Nc2ccccc2OC)[nH]c1=O	.	-1*	-0.78	-7	0.62	5	529	166
CSC(=O)CC(=O)NC(=O)c1ccccc1	-63	-0.62	-0.17	-19	-0.71	-2	.	.
CCOc1ccccc1NC(=O)CN(c1ccc(C)cc1)S(=O)(=O)c1c(C)n[nH]c1C	-12	-2.4*	0.34	-11	-1.2	15	530	242
COc1ccc(N2CCN(C(=O)CCNS(=O)(=O)c3ccc(Br)s3)CC2)cc1	30	-0.47	-0.16	2	-0.95	-10	.	.
Cn1c(NC(=O)c2ccc(Br)o2)cc(=O)n(C)c1=O	4	0.34	-0.19	-6	-0.037	-2	.	.
CCN1CCN(Cc2c(OC)ccc3ccccc23)CC1	-38	-3*	-3.6*	-3	0.58	6	539	247
CCOC(=O)c1cnc(-c2ccccc2)nc1N	8	-2.2*	-0.77	64*	-1.7	48	714	230
CC1Cc2ccccc2N1C(=O)c1cc2sccc2n1Cc1ccc(F)cc1 (stereo unspecified)	9	.	.	.	.	.	.	.
O=c1c2ccccc2nnn1CSc1nnc(-c2cccc(S(=O)(=O)N3CCCCC3)c2)o1	-12	-4.2*	2.8	0	1.7	-3	366*	238
O=C(NC1CCCC1)c1cccnc1N1CCCCCC1	9	0.47	-0.017	-3	0.37	-32	.	.
COc1ccc(N2C(=O)C(Cl)=C(Nc3c(C)n(C)n(-c4ccccc4)c3=O)C2=O)cc1	.	-3.8*	-0.084	-4	-0.0043	6	427*	254
O=C(Cn1nnc(-c2cccc(C(F)(F)F)c2)n1)N1CCOCC1	.	-2.1*	-1.7	-5	-0.77	-8	661	182
Cc1ccc(S(=O)(=O)N2CCN(C3CCN(Cc4ccccc4)CC3)CC2)cc1	.	-15*	0.055	1	-0.031	-19	292*	265
COC(=O)C1C(=O)c2c([nH]c(C(=O)OCCOC(C)C)c2C)CC1C (stereo unspecified)	.	-2.9*	-0.093	29	0.1	8	707	222
SMILES	Htt clearance	M1 antag	D1 mod	SF-1 act	M1 agonist	RORa activator	M1 antag confirm	mGluR4 antag
Cc1nnc(NC(=O)c2cccc(Br)c2)s1	40	.	.	.	.	.	.	.
CCN(CC)C(=O)c1cccc(-c2ccc(OC)cc2)c1	-33	-2.2*	0.073	2	-0.6	3	622	247
CC1(C)NC(=O)N(CC(O)COc2ccccc2C(=O)N2CCCCC2)C1=O (stereo unspecified)	4	0.5	0.12	-15	-0.18	-9	.	.
CCCCOc1ccc(S(=O)(=O)n2c(C)nc3ccccc32)cc1	.	-3.5*	-0.62	-5	-1	-7	584	242
CC1CCc2cc(F)ccc2N1C(=O)CSc1nnc2c(n1)[nH]c1ccc(F)cc12 (stereo unspecified)	-29	.	.	.	.	.	.	.
CCN(CCCNC(=O)c1c(C)cc(=O)oc1C)c1cccc(C)c1	.	-2.9*	-0.86	-19	-0.2	6	522*	266
Cc1ccc(Cl)cc1N1CCN(C(c2ccc(C#N)cc2)c2nnnn2C2CCCC2)CC1 (stereo unspecified)	12	-4.1*	-0.28	-17	-1.2	-10	643	243
CCN1CCN(C(=O)c2oc(=O)c3ccccc3c2-c2ccc(C)cc2)CC1	.	-1.8*	0.44	2	0.32	14	320*	212
c1ccc2c(c1)nc1sccn12	.	-2.5*	-0.036	7	0.91	-4	674	254
Cc1cccc(NC(=O)CSc2nnnn2C)n1	-19	.	.	.	.	.	.	.
C[N+]12CCC(CC1)C(OC(=O)C(O)(c1ccccc1)c1ccccc1)C2 (stereo unspecified)	.	-16*	-0.026	15	-1.5	-17	16*	243
Cc1ccc2c(CN3CCN(Cc4ccc5c(c4)OCO5)CC3)cc(=O)oc2c1C	-24	-2.3*	-0.28	-6	0.13	-3	475*	256
Cc1ccc(C)c(CSc2nnc(-c3ccccn3)n2N)c1	.	-0.0096	0.5	-5	0.36	-6	.	.
C=CCn1c(=O)c(C(=O)Nc2ccccc2C(=O)OCC)c(O)c2ccccc21	.	-2.5*	-0.25	9	-0.16	-18	623	247
CCN(CCCc1ccccc1)CCCc1ccccc1	.	-13*	-5	18	-1.2	2	18*	256
Cc1cc(N2CCN(C(c3ccccc3)c3ccccc3)CC2)n2ncnc2n1	.	-0.84	-1.3	-10	2.2	-7	.	.
